Measured values: ChEMBL document CHEMBL3352626, “Synthesis and biological evaluation of novel oxindole-based RTK inhibitors as anti-cancer agents” (Bioorg Med Chem, 2014)
The source made the active and inactive calls. The rule behind the calls is not given here.

Columns and labels:
[1] = biological target: Epidermal growth factor receptor (Homo sapiens) (UniProt P00533); assay: Inhibition of recombinant EGFR (unknown origin) at 0.1 uM after 1 hr by microfluidic assay
Outline: (§1)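 Caliper microfluidic mobility-shift assay using recombinant kinases from Carna. Enzyme, substrate, ATP (at Km) and compound reacted for 1 h, then stopped with EDTA. Substrate-to-phosphoproduct conversion read on EZ Reader II. Percent inhibition calculated relative to no-enzyme blanks and full-reaction wells, each containing 2.5% DMSO.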

[2] = biological target: T1, Aurora kinase B (Homo sapiens, UniProt Q96GD4); assay: Inhibition of recombinant Aur B (unknown origin) after 1 hr by microfluidic assay; outline: as §1
[3] = biological target: Vascular endothelial growth factor receptor 2 (Homo sapiens) (UniProt P35968); assay: Inhibition of recombinant KDR (unknown origin) at 1 uM after 1 hr by microfluidic assay; outline: as §1
[4] = Cell cycle arrest at G1 phase in human SGC7901 cells at 3 to 6 uM after 24 hrs by flow cytometry; type: functional, cell-based; details: SGC-7901
Outline: (§2)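 Cells seeded in 60 mm plates, treated for 24 h, washed twice in PBS and fixed in ice-cold 75% ethanol. Stained overnight at 4 °C with PI ([…]) containing RNase 180 U/ml, 0.15% Triton X-100 and polyethylene glycol in 4 mmol/l citrate, pH 7.8. DNA content measured by FACScan flow cytometry against a DMSO group. Mean ± SEM of three independent experiments.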

[5] = Antiproliferative activity against human H460 cells after 72 hrs by MTS assay; type: functional, cell-based; details: NCI-H460, 72 h
Outline: (§3)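 Cells at 4 × 10^4 cells/ml, seeded and left overnight, then exposed in triplicate to 30, 10, 3, 1, 0.3 and 0.1 µM compound in DMSO for 72 h at 37 °C under 5% CO2. MTS dye added for 4 h and absorbance read at 490 nm. Inhibition = (1 − OD treated/OD DMSO control) × 100. IC50 derived from the dilution series.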

[6] = Antiproliferative activity against human HCC827 cells at 10 uM after 72 hrs by MTS assay; type: functional
[7] = Antiproliferative activity against human SGC7901 cells after 72 hrs by MTS assay; type: functional, cell-based; details: SGC-7901, 72 h; outline: as §3
[8] = biological target: T2, Mast/stem cell growth factor receptor Kit (Homo sapiens, UniProt P10721); assay: Inhibition of recombinant c-Kit (unknown origin) after 1 hr by microfluidic assay; outline: as §1
[9] = Cell cycle arrest in human PM8910 cells assessed as reduction of cells in S phase at 3 to 6 uM after 24 hrs by flow cytometry; type: functional, cell-based; outline: as §2
[10] = Antiproliferative activity against human H460 cells at 10 uM after 72 hrs by MTS assay; type: functional, NCI-H460
[11] = Antiproliferative activity against human Bel7402 cells after 72 hrs by MTS assay; type: functional, cell-based; details: Bel-7402, 72 h; outline: as §3
[12] = Antiproliferative activity against human PM8910 cells at 10 uM after 72 hrs by MTS assay; type: functional
[13] = biological target: T2, Mast/stem cell growth factor receptor Kit; assay: Inhibition of recombinant c-Kit (unknown origin) at 1 uM after 1 hr by microfluidic assay; outline: as §1
[14] = biological target: Platelet-derived growth factor receptor beta (Homo sapiens) (UniProt P09619); assay: Inhibition of recombinant PDGFRb (unknown origin) at 0.1 uM after 1 hr by microfluidic assay; outline: as §1
[15] = biological target: T3, Serine/threonine-protein kinase Sgk1 (Homo sapiens) (UniProt O00141); assay: Inhibition of recombinant SGK1 (unknown origin) at 10 uM after 1 hr by microfluidic assay; outline: as §1
T3 sequence (whole entry): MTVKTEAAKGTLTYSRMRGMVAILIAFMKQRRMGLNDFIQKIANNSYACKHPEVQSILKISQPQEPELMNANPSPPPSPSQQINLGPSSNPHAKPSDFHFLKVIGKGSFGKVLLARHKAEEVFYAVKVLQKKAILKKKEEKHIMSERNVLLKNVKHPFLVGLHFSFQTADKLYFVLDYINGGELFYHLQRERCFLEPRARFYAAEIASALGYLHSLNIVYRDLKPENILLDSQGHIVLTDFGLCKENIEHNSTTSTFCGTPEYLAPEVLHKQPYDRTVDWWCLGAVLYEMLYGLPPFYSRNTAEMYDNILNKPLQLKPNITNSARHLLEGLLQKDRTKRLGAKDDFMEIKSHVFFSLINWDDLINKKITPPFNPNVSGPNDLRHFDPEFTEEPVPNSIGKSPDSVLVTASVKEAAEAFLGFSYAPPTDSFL

[16] = Antiproliferative activity against human SKBR3 cells at 10 uM after 72 hrs by MTS assay; type: functional, SK-BR-3
Outline: (§4)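 Single-concentration screen. Cells at 4 × 10^4 cells/ml, seeded and incubated overnight, then given 10 µM compound in DMSO for 72 h (37 °C, 5% CO2), with DMSO-only controls. MTS added for 4 h and A490 read. Percent inhibition = (1 − OD490 treated/OD490 control) × 100, from triplicate experiments.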

[17] = biological target: T3, Serine/threonine-protein kinase Sgk1 (Homo sapiens); assay: Inhibition of recombinant SGK1 (unknown origin) at 0.1 uM after 1 hr by microfluidic assay; outline: as §1
[18] = biological target: T2, Mast/stem cell growth factor receptor Kit; assay: Inhibition of recombinant c-Kit (unknown origin) at 10 uM after 1 hr by microfluidic assay; outline: as §1
[19] = Cell cycle arrest in human SGC7901 cells assessed as reduction of cells in S phase at 3 to 6 uM after 24 hrs by flow cytometry; type: functional, cell-based; details: SGC-7901; outline: as §2
[20] = biological target: Vascular endothelial growth factor receptor 2 (Homo sapiens) (UniProt P35968); assay: Inhibition of recombinant KDR (unknown origin) at 0.1 uM after 1 hr by microfluidic assay; outline: as §1
[21] = tested on: A549; assay: Cell cycle arrest at G1 phase in human A549 cells at 3 to 6 uM after 24 hrs by flow cytometry; type: functional, cell-based; outline: as §2
[22] = biological target: T1, Aurora kinase B; assay: Inhibition of recombinant Aur B (unknown origin) at 10 uM after 1 hr by microfluidic assay; outline: as §1
[23] = tested on: A549; assay: Antiproliferative activity against human A549 cells after 72 hrs by MTS assay; type: functional, cell-based; details: A549, 72 h; outline: as §3
[24] = tested on: A549; assay: Cell cycle arrest in human A549 cells assessed as reduction of cells in S phase at 3 to 6 uM after 24 hrs by flow cytometry; type: functional, cell-based; outline: as §2
[25] = Antiproliferative activity against human Bel7402 cells at 10 uM after 72 hrs by MTS assay; type: functional, Bel-7402
[26] = Cell cycle arrest at G1 phase in human PM8910 cells at 3 to 6 uM after 24 hrs by flow cytometry; type: functional, cell-based; outline: as §2
[27] = biological target: Epidermal growth factor receptor (Homo sapiens) (UniProt P00533); assay: Inhibition of recombinant EGFR (unknown origin) at 10 uM after 1 hr by microfluidic assay; outline: as §1
[28] = Antiproliferative activity against human SGC7901 cells at 10 uM after 72 hrs by MTS assay; type: functional, SGC-7901
[29] = biological target: T2, Mast/stem cell growth factor receptor Kit; assay: Inhibition of recombinant c-Kit (unknown origin) at 0.1 uM after 1 hr by microfluidic assay; outline: as §1
[30] = biological target: Vascular endothelial growth factor receptor 2 (Homo sapiens) (UniProt P35968); assay: Inhibition of recombinant KDR (unknown origin) at 10 uM after 1 hr by microfluidic assay; outline: as §1
[31] = tested on: U-251; assay: Antiproliferative activity against human U251 cells at 10 uM after 72 hrs by MTS assay; type: functional; outline: as §4
[32] = Antiproliferative activity against human PM8910 cells after 72 hrs by MTS assay; type: functional, cell-based; details: PM8910, 72 h; outline: as §3
[33] = Antiproliferative activity against human HCC827 cells after 72 hrs by MTS assay; type: functional, cell-based; details: HCC827, 72 h; outline: as §3
[34] = biological target: Epidermal growth factor receptor (Homo sapiens) (UniProt P00533); assay: Inhibition of recombinant EGFR (unknown origin) at 1 uM after 1 hr by microfluidic assay; outline: as §1
[35] = Antiproliferative activity against rat NRK-52E cells after 72 hrs by MTS assay; type: cell-based
[36] = tested on: NCI-H1975; assay: Antiproliferative activity against human NCI-H1975 cells at 10 uM after 72 hrs by MTS assay; type: functional; outline: as §4
[37] = biological target: T3, Serine/threonine-protein kinase Sgk1 (Homo sapiens); assay: Inhibition of recombinant SGK1 (unknown origin) at 1 uM after 1 hr by microfluidic assay; outline: as §1
[38] = tested on: A549; assay: Antiproliferative activity against human A549 cells at 10 uM after 72 hrs by MTS assay; type: functional
[39] = biological target: Platelet-derived growth factor receptor beta (Homo sapiens) (UniProt P09619); assay: Inhibition of recombinant PDGFRb (unknown origin) at 10 uM after 1 hr by microfluidic assay; outline: as §1
[40] = biological target: T1, Aurora kinase B; assay: Inhibition of recombinant Aur B (unknown origin) at 1 uM after 1 hr by microfluidic assay; outline: as §1
[41] = biological target: Platelet-derived growth factor receptor beta (Homo sapiens) (UniProt P09619); assay: Inhibition of recombinant PDGFRb (unknown origin) at 1 uM after 1 hr by microfluidic assay; outline: as §1
[42] = biological target: T1, Aurora kinase B; assay: Inhibition of recombinant Aur B (unknown origin) at 0.1 uM after 1 hr by microfluidic assay; outline: as §1

Platelet-derived growth factor receptor beta (Homo sapiens), sequence (P09619 whole entry): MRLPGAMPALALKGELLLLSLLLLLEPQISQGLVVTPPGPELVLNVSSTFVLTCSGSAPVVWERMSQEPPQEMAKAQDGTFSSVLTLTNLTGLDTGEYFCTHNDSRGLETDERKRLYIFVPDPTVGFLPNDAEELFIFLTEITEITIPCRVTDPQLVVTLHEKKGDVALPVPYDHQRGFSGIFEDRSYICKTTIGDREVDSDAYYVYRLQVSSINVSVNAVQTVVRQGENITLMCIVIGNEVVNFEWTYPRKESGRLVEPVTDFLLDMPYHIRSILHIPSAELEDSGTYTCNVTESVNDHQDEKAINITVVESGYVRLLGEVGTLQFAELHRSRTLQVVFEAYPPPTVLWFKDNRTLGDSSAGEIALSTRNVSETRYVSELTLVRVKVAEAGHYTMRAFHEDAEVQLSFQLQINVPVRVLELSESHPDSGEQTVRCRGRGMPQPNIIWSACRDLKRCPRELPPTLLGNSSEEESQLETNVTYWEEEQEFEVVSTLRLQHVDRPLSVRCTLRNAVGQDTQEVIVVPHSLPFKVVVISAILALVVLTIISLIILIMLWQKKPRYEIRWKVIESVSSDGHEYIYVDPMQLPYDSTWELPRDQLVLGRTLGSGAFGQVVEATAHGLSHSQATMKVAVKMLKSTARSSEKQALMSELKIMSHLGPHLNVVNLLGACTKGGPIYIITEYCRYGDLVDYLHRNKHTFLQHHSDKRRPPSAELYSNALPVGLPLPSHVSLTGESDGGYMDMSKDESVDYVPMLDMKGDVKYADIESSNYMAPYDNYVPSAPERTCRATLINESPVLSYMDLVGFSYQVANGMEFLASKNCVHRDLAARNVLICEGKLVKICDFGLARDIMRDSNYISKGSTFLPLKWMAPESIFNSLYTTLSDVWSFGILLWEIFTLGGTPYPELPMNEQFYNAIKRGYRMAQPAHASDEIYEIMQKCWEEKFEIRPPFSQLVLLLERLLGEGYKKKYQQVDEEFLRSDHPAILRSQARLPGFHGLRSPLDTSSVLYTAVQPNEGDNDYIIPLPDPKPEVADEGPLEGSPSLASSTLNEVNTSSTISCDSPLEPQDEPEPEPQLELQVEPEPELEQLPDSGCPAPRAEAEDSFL
Epidermal growth factor receptor (Homo sapiens), sequence (P00533 whole entry): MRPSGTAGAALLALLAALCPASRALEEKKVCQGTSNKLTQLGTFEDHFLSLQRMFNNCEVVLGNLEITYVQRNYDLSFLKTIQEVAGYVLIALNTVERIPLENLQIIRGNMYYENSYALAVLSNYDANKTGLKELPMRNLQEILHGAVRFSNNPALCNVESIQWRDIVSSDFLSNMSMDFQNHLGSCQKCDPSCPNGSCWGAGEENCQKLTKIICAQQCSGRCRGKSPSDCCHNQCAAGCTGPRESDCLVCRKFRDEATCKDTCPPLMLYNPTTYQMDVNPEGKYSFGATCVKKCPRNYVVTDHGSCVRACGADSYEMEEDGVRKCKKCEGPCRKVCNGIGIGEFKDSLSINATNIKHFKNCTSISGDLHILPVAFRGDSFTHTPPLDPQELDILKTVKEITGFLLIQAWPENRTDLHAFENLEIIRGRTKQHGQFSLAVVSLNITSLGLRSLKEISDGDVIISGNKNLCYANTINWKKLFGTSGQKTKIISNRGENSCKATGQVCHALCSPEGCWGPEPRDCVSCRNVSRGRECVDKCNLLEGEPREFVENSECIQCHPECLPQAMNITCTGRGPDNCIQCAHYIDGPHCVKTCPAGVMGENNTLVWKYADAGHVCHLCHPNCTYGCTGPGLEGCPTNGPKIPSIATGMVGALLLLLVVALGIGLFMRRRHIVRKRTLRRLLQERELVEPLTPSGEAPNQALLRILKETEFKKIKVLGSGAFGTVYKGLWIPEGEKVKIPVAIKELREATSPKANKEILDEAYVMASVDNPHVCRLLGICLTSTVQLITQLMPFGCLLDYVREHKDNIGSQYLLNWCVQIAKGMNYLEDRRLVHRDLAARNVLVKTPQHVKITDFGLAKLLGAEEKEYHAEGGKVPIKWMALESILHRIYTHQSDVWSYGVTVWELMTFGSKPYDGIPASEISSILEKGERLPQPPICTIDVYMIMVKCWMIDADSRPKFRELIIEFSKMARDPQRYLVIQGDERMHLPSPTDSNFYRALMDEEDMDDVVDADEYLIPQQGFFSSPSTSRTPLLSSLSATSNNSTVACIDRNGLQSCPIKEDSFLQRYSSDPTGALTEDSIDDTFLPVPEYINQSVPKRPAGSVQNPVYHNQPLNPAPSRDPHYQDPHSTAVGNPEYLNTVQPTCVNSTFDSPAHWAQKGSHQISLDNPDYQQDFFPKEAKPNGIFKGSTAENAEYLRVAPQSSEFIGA
T2 sequence (P10721 whole entry): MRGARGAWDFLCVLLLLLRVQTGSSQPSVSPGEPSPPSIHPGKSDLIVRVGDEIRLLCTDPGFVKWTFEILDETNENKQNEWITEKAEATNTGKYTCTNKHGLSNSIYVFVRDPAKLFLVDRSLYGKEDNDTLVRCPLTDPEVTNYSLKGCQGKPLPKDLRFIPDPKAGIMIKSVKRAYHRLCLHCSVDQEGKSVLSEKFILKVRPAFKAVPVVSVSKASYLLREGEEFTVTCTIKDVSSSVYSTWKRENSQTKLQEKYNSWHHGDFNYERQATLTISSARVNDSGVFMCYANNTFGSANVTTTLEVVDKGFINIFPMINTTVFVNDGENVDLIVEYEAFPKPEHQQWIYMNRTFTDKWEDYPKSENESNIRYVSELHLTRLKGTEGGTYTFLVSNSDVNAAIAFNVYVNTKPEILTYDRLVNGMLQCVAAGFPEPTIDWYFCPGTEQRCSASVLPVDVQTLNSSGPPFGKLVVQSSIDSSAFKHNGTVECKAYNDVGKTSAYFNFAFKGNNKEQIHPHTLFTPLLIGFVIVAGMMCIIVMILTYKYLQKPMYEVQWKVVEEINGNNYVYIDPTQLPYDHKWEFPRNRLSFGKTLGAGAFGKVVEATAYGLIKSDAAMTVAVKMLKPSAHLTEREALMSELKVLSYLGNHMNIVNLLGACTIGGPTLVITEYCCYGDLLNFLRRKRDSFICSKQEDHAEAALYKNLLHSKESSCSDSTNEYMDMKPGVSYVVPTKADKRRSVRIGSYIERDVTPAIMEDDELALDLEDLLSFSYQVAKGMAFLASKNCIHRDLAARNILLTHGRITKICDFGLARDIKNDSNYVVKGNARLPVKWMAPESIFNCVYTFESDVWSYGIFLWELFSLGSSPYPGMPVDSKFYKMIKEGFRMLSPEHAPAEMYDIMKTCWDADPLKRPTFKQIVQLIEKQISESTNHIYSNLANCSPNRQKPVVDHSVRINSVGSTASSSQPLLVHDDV
Vascular endothelial growth factor receptor 2 (Homo sapiens), sequence (P35968 whole entry): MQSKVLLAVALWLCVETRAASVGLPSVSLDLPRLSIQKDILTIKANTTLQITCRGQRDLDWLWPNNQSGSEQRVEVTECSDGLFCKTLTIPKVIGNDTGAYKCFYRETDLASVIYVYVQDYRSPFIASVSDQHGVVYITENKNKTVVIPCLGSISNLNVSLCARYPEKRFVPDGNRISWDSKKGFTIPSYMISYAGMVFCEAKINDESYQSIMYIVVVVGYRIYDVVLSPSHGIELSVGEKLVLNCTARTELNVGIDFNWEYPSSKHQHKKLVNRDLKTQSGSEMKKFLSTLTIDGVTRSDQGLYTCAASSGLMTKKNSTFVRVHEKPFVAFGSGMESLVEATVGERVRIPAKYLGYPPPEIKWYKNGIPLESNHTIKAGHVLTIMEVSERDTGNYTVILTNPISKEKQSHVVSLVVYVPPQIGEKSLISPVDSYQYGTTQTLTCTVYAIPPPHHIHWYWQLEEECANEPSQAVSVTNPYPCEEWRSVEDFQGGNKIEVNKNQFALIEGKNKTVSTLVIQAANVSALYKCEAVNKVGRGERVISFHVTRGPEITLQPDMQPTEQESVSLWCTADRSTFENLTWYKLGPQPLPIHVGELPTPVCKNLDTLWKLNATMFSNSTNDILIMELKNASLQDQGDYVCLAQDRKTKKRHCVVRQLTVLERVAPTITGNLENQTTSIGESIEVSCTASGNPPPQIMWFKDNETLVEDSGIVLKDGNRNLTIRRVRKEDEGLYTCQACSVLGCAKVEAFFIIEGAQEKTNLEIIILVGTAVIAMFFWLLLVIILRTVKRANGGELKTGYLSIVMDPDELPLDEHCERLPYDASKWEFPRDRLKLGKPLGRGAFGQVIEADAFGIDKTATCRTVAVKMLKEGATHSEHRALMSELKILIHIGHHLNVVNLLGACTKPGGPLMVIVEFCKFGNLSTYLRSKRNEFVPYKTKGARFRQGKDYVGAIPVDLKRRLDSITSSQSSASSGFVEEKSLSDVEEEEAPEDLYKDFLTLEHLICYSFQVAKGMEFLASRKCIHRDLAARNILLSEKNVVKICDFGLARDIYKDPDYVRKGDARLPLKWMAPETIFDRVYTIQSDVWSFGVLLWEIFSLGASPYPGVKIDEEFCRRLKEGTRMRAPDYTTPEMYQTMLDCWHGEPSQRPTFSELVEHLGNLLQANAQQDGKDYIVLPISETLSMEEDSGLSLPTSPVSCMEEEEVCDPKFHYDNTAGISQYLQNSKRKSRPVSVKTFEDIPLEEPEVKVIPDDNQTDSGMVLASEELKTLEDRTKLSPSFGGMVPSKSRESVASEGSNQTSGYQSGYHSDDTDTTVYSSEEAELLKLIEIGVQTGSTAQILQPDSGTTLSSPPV
T1 sequence (Q96GD4 whole entry): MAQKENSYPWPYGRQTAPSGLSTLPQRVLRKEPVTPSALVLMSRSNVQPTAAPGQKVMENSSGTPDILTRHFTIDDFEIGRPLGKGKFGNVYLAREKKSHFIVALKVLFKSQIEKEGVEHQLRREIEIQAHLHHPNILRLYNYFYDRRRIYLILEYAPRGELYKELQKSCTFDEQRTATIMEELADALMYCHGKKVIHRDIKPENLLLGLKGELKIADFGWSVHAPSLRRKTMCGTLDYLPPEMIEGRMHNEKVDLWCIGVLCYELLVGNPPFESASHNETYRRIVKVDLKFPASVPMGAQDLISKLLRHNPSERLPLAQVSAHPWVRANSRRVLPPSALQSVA

inhibition [1]: 19.1%
IC50 [2]: 0.587 µM
inhibition [3]: 14.7%
IC50 [8]: 0.071 µM
inhibition [13]: 56.4%
inhibition [14]: 13.6%
inhibition [15]: 42.4%
inhibition [17]: 3.56%
inhibition [18]: 57.6%
inhibition [20]: 6%
inhibition [22]: 88.3%
IC50 [23]: 3.04 µM
inhibition [27]: 24.3%
inhibition [29]: 31.9%
inhibition [30]: 62.6%
inhibition [34]: 20%
inhibition [37]: 11.8%
inhibition [39]: 76%
inhibition [40]: 53.5%
inhibition [41]: 46.7%
inhibition [42]: 14.4%
SMILES: O=C1Nc2ccccc2/C1=C/c1ccc(N2CCN(C(=O)CCCl)CC2)cc1
Activity [4]: Active
IC50 [5]: 20.1 µM
Activity [6]: 56.47%
IC50 [7]: 2.85 µM
Activity [9]: Active
Activity [10]: 66.63%
IC50 [11]: 3.39 µM
Activity [12]: 59.46%
Activity [16]: 26.45%
Activity [19]: Active
Activity [21]: Active
Activity [24]: Active
Activity [25]: 49.21%
Activity [26]: Active
Activity [28]: 60.98%
Activity [31]: 20.43%
IC50 [32]: 2.76 µM
IC50 [33]: 12.7 µM
IC50 [35]: > 30 µM
Activity [36]: 67.22%
Activity [38]: 54.9%
